From article PMC2633472 (European journal of pharmacology, 2008)
Entries after “also recorded” stand apart in the source; their conditions may differ.

Key:
Sprague-Dawley rats [1] = assay: Conditioned taste aversion test; type: in vivo, rat
Sprague-Dawley rats [2] = assay: MCH-induced food intake in satiated rats; type: in vivo, rat; conditions: 2 nmole i.c.v.
Outline: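 Cannulated male Sprague-Dawley rats were kept in wire-bottom cages >3 weeks and screened by drinking >5 ml/1 h after 50 ng angiotensin II. Satiated rats got 10 μl i.c.v. over 2 min at 7–8 a.m.: aCSF, MCH 2 nmole, or MCH plus test compound (1 or 5 nmole). Vehicles were DMSO-matched (up to 5% v/v). Food came 10 min later; cumulative intake over 4 h; ANOVA/Bonferroni.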

rat MCH1 receptor [3] = target: T1, rat MCH1 receptor (Rattus norvegicus, UniProt P97639); assay: MCH-induced Ca2+ mobilization; type: cell-based
rat MCH1 receptor [4] = target: T1, rat MCH1 receptor; type: binding
MCH2R = MCH2R (Homo sapiens, UniProt Q969V1); assay: Selectivity FLIPR activity assay; type: cell-based
Outline: (§1)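 Calcium FLIPR format: receptor-expressing cells were loaded 1 h at 37°C with fluo-4 in Hanks' balanced salt solution plus 20 mM HEPES (pH 7.4). Receptor activation was then measured as intracellular Ca2+ fluorescence in the presence of increasing test compound concentrations. The top concentration reported was 10 uM.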

NPY2R = NPY2R (Homo sapiens, UniProt P49146); assay: Selectivity FLIPR activity assay; type: cell-based
Outline: as §1

GPR10 = GPR10 (Homo sapiens, UniProt P49683); assay: Selectivity FLIPR activity assay; type: cell-based
Outline: as §1

Opiate κ (KOR) = Opiate κ (KOR) (Homo sapiens, UniProt P41145); assay: Selectivity FLIPR activity assay; type: cell-based
Outline: as §1

Orexin 1R = Orexin 1R (Homo sapiens, UniProt O43613); assay: Selectivity FLIPR activity assay; type: cell-based
Outline: as §1

hERG channel = hERG channel (Homo sapiens, UniProt Q12809); assay: in vitro hERG electrophysiology assay; type: cell-based
Adenosine A1 = Adenosine A1 (Homo sapiens, UniProt P30542); assay: Radioligand displacement; type: binding
Adenosine A2A = Adenosine A2A (Homo sapiens, UniProt P29274); assay: Radioligand displacement; type: binding
Adrenergic β1/β2 = assay: Radioligand displacement; conditions: read-out: BINDING Adrenergic β1/β2; displacement of specific radioactive ligand
Dopamine D2s = Dopamine D2s (Homo sapiens, UniProt P14416); assay: Radioligand displacement; type: binding
Dopamine D1 = Dopamine D1 (Homo sapiens, UniProt P21728); assay: Radioligand displacement; type: binding
GPR103 = GPR103 (Homo sapiens, UniProt Q96P65); assay: Radioligand displacement; type: binding
Histamine H1 = Histamine H1 (Homo sapiens, UniProt P35367); assay: Radioligand displacement; type: binding
Muscarinic M2 = Muscarinic M2 (Homo sapiens, UniProt P08172); assay: Radioligand displacement; type: binding
Muscarinic M3 = Muscarinic M3 (Homo sapiens, UniProt P20309); assay: Radioligand displacement; type: binding
Prostanoid EP4 = Prostanoid EP4 (Homo sapiens, UniProt P35408); assay: Radioligand displacement; type: binding
Opiate μ (OP3, MOP) = Opiate μ (OP3, MOP) (Homo sapiens, UniProt P35372); assay: Radioligand displacement; type: binding
Phorobol Ester = assay: Radioligand displacement; conditions: read-out: BINDING Phorobol Ester; displacement of specific radioactive ligand
Rolipram = assay: Radioligand displacement; conditions: read-out: BINDING Rolipram; displacement of specific radioactive ligand
[5] = target: Nicotinic Acetylcholine α1, Bungarotoxin (Homo sapiens, UniProt P02708+P07510+Q07001); assay: biochemical; type: binding
[6] = target: Transporter, Norepinephrine (NET) (Homo sapiens, UniProt P23975); assay: Radioligand displacement; type: binding
[7] = Pharmacokinetics in rats after intravenous administration; type: in vivo; conditions: rat, plasma, 5 mg/kg
Sprague-Dawley rats [8] = assay: Spontaneous locomotor activity; type: in vivo, rat
Outline: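 Cannulated male Sprague-Dawley rats were acclimatized 60 min to a novel home cage, removed, given vehicle or 5 nmole test compound i.c.v., and returned at once. An infrared beam monitor (4 × 8 frame) recorded 60 min. Beam breaks changing location counted as ambulatory; all others as non-ambulatory fine movement. n=10.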

T1 sequence (P97639 whole entry): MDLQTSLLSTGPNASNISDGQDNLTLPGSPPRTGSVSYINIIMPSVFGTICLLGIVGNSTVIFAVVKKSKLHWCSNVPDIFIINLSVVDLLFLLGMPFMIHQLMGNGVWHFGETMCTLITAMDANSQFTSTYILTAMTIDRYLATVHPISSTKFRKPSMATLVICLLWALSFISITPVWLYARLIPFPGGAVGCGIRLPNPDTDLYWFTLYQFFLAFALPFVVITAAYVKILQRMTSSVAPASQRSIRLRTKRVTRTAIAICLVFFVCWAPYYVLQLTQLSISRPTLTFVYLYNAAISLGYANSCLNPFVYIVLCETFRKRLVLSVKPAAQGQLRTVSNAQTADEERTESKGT
Chain of hERG channel (Q12809 whole entry): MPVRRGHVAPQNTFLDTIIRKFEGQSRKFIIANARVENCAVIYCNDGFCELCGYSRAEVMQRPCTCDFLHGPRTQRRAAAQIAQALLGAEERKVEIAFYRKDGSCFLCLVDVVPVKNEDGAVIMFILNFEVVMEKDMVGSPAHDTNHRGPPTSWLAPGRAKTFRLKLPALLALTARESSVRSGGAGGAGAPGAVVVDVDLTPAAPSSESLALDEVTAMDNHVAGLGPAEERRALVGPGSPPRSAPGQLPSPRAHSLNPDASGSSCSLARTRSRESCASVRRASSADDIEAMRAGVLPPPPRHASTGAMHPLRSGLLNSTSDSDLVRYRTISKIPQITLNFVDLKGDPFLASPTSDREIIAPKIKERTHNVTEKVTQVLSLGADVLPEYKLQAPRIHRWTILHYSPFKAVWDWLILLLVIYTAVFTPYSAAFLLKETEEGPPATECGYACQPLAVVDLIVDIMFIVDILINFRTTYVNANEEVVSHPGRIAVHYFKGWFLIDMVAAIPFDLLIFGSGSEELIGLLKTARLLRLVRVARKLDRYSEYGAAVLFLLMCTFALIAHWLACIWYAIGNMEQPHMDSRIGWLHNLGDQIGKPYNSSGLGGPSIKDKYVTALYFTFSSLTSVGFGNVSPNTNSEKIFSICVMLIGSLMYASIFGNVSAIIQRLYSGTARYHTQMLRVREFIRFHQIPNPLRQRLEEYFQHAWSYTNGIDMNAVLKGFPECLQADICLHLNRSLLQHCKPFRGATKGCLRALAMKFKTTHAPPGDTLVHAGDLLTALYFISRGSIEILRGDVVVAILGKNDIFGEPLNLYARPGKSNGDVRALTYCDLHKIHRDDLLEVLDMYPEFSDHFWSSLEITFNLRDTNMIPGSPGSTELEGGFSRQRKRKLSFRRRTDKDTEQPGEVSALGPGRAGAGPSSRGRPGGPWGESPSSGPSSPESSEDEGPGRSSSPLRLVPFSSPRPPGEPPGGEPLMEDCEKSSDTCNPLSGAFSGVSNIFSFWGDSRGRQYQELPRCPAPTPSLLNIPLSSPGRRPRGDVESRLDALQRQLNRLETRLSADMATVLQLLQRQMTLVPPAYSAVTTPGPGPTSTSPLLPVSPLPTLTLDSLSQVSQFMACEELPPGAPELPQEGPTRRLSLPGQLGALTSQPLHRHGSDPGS
Chain of Prostanoid EP4 (P35408 whole entry): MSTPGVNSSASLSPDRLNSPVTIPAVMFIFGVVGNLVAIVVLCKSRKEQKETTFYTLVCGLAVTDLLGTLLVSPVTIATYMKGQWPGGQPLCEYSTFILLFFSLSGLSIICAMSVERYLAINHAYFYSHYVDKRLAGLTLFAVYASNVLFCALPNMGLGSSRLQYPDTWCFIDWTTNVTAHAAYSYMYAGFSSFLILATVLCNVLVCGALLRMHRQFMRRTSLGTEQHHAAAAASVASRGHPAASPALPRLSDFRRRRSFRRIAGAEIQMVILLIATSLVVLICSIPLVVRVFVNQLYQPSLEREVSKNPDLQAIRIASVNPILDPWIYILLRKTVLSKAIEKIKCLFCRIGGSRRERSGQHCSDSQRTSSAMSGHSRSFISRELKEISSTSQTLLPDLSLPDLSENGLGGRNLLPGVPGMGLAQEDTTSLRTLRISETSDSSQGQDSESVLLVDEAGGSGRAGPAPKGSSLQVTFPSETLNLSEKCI
Chain of Orexin 1R (O43613 whole entry): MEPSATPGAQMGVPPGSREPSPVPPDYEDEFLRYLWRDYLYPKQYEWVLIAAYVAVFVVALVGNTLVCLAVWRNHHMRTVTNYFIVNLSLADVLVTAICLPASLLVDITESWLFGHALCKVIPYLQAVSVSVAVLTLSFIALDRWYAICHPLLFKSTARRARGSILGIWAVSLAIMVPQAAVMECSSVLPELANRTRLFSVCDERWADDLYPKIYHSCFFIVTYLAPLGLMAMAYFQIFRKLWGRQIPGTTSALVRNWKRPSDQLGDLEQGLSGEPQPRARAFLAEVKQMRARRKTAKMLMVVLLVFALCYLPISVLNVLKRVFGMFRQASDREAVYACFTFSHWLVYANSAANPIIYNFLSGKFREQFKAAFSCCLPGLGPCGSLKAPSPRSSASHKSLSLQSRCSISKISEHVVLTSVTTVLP
Chain of Transporter, Norepinephrine (NET) (P23975 whole entry): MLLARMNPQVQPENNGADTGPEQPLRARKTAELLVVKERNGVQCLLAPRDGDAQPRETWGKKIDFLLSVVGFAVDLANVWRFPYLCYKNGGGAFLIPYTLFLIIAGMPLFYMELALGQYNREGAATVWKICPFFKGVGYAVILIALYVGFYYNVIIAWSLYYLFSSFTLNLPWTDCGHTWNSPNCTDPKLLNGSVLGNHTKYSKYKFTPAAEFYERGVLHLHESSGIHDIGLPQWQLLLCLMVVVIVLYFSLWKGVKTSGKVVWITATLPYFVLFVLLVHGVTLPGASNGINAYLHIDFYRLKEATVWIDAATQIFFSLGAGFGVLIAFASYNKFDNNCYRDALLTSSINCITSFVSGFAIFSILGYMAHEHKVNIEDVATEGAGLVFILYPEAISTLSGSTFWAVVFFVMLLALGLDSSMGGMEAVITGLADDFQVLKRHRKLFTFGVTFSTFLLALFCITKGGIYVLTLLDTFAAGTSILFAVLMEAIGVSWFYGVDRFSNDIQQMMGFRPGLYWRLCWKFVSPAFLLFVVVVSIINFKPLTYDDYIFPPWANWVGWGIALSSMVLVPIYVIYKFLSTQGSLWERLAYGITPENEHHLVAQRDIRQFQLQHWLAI
Chain of Adenosine A2A (P29274 whole entry): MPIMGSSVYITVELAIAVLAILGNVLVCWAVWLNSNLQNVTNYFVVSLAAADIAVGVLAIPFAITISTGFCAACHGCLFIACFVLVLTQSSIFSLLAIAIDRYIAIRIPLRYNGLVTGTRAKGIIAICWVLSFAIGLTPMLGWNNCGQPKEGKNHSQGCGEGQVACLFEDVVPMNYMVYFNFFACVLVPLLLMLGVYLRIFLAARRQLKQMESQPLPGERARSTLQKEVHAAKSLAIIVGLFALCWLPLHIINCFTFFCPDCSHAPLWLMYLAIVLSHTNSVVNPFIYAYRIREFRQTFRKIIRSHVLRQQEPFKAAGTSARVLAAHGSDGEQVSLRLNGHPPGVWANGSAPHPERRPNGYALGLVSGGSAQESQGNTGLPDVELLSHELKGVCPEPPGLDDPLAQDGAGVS
Chain of MCH2R (Q969V1 whole entry): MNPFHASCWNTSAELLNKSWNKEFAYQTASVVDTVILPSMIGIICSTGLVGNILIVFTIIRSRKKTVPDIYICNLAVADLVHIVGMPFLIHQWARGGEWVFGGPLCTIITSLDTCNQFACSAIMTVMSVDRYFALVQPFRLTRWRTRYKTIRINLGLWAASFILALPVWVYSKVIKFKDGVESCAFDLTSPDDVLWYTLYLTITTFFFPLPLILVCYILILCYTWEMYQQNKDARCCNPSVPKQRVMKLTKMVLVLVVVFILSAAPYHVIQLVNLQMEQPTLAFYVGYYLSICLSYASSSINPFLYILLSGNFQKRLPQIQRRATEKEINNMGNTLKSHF
Chain of GPR10 (P49683 whole entry, species assumed): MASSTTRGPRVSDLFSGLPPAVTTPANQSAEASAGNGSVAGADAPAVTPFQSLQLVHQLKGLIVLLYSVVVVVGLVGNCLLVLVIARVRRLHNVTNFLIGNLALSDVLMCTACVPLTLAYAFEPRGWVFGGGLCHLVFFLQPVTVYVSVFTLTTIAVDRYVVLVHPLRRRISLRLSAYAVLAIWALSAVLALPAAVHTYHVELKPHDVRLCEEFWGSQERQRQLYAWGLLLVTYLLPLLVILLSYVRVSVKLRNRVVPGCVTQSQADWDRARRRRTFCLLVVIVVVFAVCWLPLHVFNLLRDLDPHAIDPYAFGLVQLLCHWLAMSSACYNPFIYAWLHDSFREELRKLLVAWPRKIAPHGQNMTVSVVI
Chain of Histamine H1 (P35367 whole entry): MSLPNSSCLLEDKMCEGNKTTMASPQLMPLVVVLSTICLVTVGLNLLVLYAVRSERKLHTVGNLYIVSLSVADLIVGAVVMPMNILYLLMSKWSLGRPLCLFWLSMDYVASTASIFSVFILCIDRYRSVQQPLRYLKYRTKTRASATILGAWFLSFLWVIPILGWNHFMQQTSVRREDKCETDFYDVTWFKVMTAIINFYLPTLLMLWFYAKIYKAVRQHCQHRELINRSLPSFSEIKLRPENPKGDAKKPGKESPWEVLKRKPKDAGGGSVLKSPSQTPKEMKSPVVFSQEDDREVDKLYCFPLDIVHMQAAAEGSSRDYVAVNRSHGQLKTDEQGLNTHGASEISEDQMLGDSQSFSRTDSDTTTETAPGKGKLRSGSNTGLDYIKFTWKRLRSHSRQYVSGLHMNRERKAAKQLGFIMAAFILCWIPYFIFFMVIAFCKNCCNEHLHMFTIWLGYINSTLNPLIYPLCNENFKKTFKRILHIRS
Chain of Adenosine A1 (P30542 whole entry): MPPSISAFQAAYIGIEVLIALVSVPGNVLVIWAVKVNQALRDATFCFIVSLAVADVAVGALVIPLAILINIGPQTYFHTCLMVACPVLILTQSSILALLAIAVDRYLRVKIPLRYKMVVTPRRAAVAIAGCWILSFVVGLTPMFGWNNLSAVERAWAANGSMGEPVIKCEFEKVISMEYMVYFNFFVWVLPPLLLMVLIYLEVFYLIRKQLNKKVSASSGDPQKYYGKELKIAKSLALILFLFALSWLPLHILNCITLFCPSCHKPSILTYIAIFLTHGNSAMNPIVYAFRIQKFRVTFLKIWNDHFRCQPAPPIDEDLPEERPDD

## [Cl-].[Li+] [LiCl, Lithium chloride, reference compound]
Sprague-Dawley rats [1]; 300 mg/kg, i.p., positive control, P<0.01 vs. vehicle group
  taste aversion effect: robust taste aversion effect

## CSCC[C@@H]1NC(=O)[C@@H](NC(=O)[C@H](CCCNC(=N)N)NC(=O)[C@H](CC(C)C)NC(=O)[C@H](CCSC)NC(=O)[C@H](CC(=O)O)NC(=O)[C@H](Cc2ccccc2)NC(=O)[C@@H](N)CC(=O)O)CSSC[C@@H](C(=O)N[C@@H](Cc2c[nH]c3ccccc23)C(=O)N[C@@H](CCC(N)=O)C(=O)N[C@H](C(=O)O)C(C)C)NC(=O)[C@@H]2CCCN2C(=O)[C@H](CCCNC(=N)N)NC(=O)[C@H](Cc2ccc(O)cc2)NC(=O)[C@H](C(C)C)NC(=O)[C@H](CCCNC(=N)N)NC(=O)CNC(=O)[C@H](CC(C)C)NC1=O [MCH, Melanin-concentrating hormone]
Sprague-Dawley rats [2]
  feeding after intracerebroventricular injection: induced rapid and robust feeding

## C[C@@H](CNCc1ccccc1)N1C[C@H](CCCNC(=N)N)N(CCc2cccc(F)c2)C1=S [TPI 1361-17, N-(3-{(4S)-1-[(1S)-2-(benzylamino)-1-methylethyl]-3-[2-(3-fluorophenyl)ethyl]-2-thioxoimidazolidin-4-yl}propyl)guanidine]
Rat MCH1 receptor [3]; MCH dose response curves with increasing concentrations of antagonist
  pA2 (Schild regression): 9.43
Rat MCH1 receptor [3]; compound alone, no MCH
  effect on basal Ca2+ level by itself: did not change the basal Ca^2+ level
Rat MCH1 receptor [3]; r^2 = 0.975
  Schild regression slope: 1.085 ± 0.010
Rat MCH1 receptor [4]
  IC50: 0.0318 ± 0.00866 µM
Rat MCH1 receptor [4]; rat MCH1 receptor membranes
  displacement of the binding of [125I] MCH: completely displaced
MCH2R
  selectivity for MCH1 receptor compared to human MCH2 receptor: more than 1,000 fold
NPY2R
  selectivity for MCH1 receptor compared to neuropeptide Y2: more than 1,000 fold
GPR10
  selectivity for MCH1 receptor compared to prolactin releasing peptide receptor: more than 1,000 fold
Opiate κ (KOR)
  selectivity for MCH1 receptor compared to kappa opioid receptors: more than 1,000 fold
Orexin 1R
  selectivity for MCH1 receptor compared to orexin 1R: more than 1,000 fold
hERG channel
  IC50: > 10 µM
hERG channel; result in words
  activity in a hERG channel assay: not show activity; also recorded: no activity was detected
Adenosine A1
  IC50: > 1 µM
Adenosine A2A
  IC50: > 1 µM
Adrenergic β1/β2
  IC50: > 1 µM
Dopamine D2s
  IC50: > 1 µM
Dopamine D1
  IC50: > 1 µM
GPR103
  IC50: > 1 µM
Histamine H1
  IC50: > 1 µM
Muscarinic M2
  IC50: > 1 µM
Muscarinic M3
  IC50: > 1 µM
Prostanoid EP4
  IC50: > 1 µM
Opiate μ (OP3, MOP)
  IC50: > 1 µM
Phorobol Ester
  IC50: > 1 µM
Rolipram
  IC50: > 1 µM
[5]
  IC50: > 1 µM
[6]
  IC50: > 1 µM
[7]
  Tmax: 4.98 min
[7]; AUC0-∞ (mean value), intravenous, mean
  AUC(0-inf): 2440 ng·h/mL
[7]; plasma elimination half-life (mean value), intravenous, mean
  half-life: 2.7 h
Sprague-Dawley rats [8]; five nmole i.c.v., monitored for 60 minutes
  ambulatory and non-ambulatory movements vs vehicle: no significant differences
Sprague-Dawley rats [8]; five or one nmole i.c.v.
  detectable changes in movement: did not exhibit any detectable changes in movement
Sprague-Dawley rats [1]; 10 nmole, i.c.v., saccharin preference
  aversive effect in taste aversion test: did not result in any aversive effect
